Tests used:
[1] = target: Xanthine dehydrogenase/oxidase (Bos taurus, UniProt P80457); experiment: Inhibition of bovine milk xanthine oxidoreductase
How it was run: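 Bovine milk XO (2 mU/mL) with 15 µM xanthine in 50 mM phosphate buffer, pH 7.4, at 25 °C, with or without compound. Uric acid formation read as absorbance rise at 292 nm. Initial rate taken from 0 to 2.5 min and used for IC50.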

Rattus norvegicus [2] = experiment: Reduction of uric acid level in rat serum at 0.3 mg/kg, po after 6 hrs by phosphotungstic acid method; type: functional; design: scale not given: the % may be the effect or the level left
How it was run: (§1)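 Rats dosed orally. Blood drawn from the orbital sinus 6 h post-dose, clotted 1 h at room temperature and centrifuged. Serum uric acid measured by the phosphotungstic acid method.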

[3] = Cmax in rat at 3 mg/kg, po; type: ADME, organism-based; design: dose 3 mg/kg, route oral; settings: in vivo
How it was run: (§2)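 Compounds given orally to rats; blood taken from the jugular vein at set times and centrifuged to plasma. Plasma aliquots were mixed with acetonitrile containing an internal standard, then centrifuged.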

[4] = Half life in rat at 3 mg/kg, po; type: ADME, organism-based; design: dose 3 mg/kg, route oral; settings: in vivo; how it was run: as §2
CYP3A4 = CYP3A4 (Homo sapiens, UniProt P08684); experiment: Inhibition of human CYP3A4 at 10 uM; type: ADME
[5] = Cmax in rat at 1 mg/kg, po; type: ADME, organism-based; design: dose 1 mg/kg, route oral; settings: in vivo; how it was run: as §2
Cytochrome P450 1A2 = target: T1, Cytochrome P450 1A2 (Homo sapiens, UniProt P05177); experiment: Inhibition of human CYP1A2; type: ADME
T1 sequence (P05177 whole entry): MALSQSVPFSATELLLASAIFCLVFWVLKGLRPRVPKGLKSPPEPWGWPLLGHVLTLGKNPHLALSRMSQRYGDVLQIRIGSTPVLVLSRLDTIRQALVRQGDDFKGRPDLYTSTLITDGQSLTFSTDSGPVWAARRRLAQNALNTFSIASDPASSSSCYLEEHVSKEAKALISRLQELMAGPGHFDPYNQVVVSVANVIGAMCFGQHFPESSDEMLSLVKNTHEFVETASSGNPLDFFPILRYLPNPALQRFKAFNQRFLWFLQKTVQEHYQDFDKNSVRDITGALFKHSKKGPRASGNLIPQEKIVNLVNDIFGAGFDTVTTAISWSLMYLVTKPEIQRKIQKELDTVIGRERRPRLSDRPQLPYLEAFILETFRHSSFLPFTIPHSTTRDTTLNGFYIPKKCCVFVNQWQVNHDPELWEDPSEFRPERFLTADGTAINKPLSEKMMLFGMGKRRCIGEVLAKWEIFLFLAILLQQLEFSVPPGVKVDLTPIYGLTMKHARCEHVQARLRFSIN

Cytochrome P450 2C9 = Cytochrome P450 2C9 (Homo sapiens, UniProt P11712); experiment: Inhibition of human CYP2C9; type: ADME
Cytochrome P450 2C19 = Cytochrome P450 2C19 (Homo sapiens, UniProt P33261); experiment: Inhibition of human CYP2C19; type: ADME
Cytochrome P450 2D6 = Cytochrome P450 2D6 (Homo sapiens, UniProt P10635); experiment: Inhibition of human CYP2D6; type: ADME
Rattus norvegicus [6] = experiment: Reduction of uric acid level in rat serum at 1 mg/kg, po after 6 hrs by phosphotungstic acid method; type: functional; design: scale not given: the % may be the effect or the level left; how it was run: as §1

Sequence of CYP3A4 (P08684 whole entry): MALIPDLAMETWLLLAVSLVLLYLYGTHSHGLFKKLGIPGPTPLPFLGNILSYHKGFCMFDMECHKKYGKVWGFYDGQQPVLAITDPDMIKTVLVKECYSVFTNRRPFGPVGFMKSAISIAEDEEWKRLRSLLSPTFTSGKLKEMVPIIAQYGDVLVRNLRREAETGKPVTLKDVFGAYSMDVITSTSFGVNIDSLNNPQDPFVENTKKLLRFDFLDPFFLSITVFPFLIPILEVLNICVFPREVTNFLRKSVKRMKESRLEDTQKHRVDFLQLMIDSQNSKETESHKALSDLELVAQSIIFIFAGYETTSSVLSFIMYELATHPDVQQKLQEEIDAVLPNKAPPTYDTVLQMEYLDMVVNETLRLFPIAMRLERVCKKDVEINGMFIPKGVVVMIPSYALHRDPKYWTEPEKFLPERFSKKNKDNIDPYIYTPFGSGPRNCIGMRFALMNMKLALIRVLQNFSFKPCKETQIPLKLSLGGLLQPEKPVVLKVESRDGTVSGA
Sequence of Xanthine dehydrogenase/oxidase (P80457 whole entry): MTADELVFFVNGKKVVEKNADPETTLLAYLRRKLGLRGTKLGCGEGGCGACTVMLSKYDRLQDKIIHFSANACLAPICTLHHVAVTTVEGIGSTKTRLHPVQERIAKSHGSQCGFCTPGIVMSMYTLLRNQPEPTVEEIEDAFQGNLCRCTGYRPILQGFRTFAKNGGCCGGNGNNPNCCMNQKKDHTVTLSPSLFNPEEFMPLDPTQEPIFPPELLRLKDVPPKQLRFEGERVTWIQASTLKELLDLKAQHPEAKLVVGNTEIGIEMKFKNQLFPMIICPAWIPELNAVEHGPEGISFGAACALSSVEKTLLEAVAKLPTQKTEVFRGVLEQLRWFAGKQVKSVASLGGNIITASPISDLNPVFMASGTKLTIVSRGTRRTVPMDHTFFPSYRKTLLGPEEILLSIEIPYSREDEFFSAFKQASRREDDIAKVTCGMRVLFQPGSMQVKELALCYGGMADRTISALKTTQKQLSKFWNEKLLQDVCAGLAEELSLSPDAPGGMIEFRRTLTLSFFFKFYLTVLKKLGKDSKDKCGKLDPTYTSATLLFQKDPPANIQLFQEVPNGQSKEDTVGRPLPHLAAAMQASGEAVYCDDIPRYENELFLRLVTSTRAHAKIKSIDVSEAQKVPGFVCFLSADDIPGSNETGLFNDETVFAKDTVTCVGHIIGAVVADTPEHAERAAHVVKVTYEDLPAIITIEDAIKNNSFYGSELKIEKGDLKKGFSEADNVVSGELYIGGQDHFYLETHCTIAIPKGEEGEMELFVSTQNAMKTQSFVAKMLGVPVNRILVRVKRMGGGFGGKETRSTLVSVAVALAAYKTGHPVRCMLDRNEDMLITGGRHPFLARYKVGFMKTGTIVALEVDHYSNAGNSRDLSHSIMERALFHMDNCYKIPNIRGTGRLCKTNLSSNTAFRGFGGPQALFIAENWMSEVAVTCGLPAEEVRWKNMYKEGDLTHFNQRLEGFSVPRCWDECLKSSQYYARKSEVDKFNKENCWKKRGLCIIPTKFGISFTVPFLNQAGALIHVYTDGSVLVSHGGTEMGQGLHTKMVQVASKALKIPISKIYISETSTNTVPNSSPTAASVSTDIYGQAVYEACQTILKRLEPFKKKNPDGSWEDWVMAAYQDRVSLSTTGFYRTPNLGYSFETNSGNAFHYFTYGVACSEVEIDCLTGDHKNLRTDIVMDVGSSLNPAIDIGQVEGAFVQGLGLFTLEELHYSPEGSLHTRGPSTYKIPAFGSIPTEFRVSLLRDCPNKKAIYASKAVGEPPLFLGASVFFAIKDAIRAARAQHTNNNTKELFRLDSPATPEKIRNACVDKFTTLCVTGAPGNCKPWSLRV
Sequence of Cytochrome P450 2C9 (P11712 whole entry): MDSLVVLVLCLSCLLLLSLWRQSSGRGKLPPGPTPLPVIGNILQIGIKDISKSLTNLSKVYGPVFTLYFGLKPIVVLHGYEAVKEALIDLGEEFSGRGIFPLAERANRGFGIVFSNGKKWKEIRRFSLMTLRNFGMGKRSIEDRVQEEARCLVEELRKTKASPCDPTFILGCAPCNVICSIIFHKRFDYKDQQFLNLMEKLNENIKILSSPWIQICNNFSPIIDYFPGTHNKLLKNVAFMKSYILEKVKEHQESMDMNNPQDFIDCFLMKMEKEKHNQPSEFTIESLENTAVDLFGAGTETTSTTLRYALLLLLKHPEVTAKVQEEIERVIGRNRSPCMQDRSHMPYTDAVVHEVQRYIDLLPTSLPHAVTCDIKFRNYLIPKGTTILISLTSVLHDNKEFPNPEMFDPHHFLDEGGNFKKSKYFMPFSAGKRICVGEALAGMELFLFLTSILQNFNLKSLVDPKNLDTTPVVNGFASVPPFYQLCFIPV
Sequence of Cytochrome P450 2D6 (P10635 whole entry): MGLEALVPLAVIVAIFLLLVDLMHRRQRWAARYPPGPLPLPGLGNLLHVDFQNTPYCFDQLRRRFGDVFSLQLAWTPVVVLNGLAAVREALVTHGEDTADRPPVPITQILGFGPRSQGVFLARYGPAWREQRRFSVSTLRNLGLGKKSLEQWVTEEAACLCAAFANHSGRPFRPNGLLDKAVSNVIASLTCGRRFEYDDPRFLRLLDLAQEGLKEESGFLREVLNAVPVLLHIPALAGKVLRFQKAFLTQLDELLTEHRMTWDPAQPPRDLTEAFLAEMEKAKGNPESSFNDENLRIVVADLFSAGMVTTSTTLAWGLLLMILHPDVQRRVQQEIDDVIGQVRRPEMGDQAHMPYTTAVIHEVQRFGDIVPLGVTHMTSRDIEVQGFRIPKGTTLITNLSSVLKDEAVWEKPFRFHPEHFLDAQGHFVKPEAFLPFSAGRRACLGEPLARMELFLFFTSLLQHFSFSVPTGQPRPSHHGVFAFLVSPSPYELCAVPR
Sequence of Cytochrome P450 2C19 (P33261 whole entry): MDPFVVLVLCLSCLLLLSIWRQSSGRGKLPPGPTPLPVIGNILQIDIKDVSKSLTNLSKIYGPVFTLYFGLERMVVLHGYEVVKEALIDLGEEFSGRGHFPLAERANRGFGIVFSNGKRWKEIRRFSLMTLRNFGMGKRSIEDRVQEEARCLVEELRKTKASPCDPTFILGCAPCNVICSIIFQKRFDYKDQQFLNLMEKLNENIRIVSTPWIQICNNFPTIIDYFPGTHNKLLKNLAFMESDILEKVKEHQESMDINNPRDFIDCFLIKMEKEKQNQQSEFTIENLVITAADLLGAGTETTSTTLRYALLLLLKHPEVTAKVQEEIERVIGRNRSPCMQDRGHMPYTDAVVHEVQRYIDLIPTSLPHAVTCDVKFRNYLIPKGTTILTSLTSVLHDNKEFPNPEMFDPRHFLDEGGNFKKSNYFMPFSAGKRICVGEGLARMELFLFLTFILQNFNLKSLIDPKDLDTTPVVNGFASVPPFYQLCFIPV

SMILES | IC50 [1] [nM] | Activity (Rattus norvegicus [2]) [%] | inhibition at 10 µM (CYP3A4) [%] | further results
COCOc1ccc(-c2nc(-c3ccnc(C)c3)n[nH]2)cc1C#N | 24 | 27 | – | –
CCOC(=O)c1cc(-c2nc(-c3ccnc(C)c3)n[nH]2)ccc1OCC(C)C | 20 | 42.4 | – | –
COCCOCCOc1ccc(-c2nc(-c3ccnc(C)c3)n[nH]2)cc1C#N | 31 | 52 | -6.7 | Cmax [3]: 712 ng/mL; half-life [4]: 58.2 min
CC(C)COc1ccc(-c2nc(-c3ccccn3)n[nH]2)cc1[N+](=O)[O-] | > 10000 | – | – | –
Cc1cc(-c2nc(-c3ccc(OCC(C)C)c([N+](=O)[O-])c3)n[nH]2)ccn1 | 10 | 39.1 | 7.7 | Cmax [5]: 7.8 ng/mL
COc1cc(-c2n[nH]c(-c3ccc(OCC(C)C)c([N+](=O)[O-])c3)n2)ccn1 | > 10000 | – | 6.4 | –
COCCOCOc1ccc(-c2nc(-c3ccnc(C)c3)n[nH]2)cc1C#N | 24 | 40 | 16.5 | Cmax [3]: 360 ng/mL; half-life [4]: 27 min
CCCCOCCOCCOc1ccc(-c2nc(-c3ccnc(C)c3)n[nH]2)cc1C#N | 26 | 10.1 | – | –
Cc1cc(-c2n[nH]c(-c3ccc(OCCOCCOCCCl)c(C#N)c3)n2)ccn1 | 21 | 40.7 | – | Cmax [3]: 684 ng/mL; half-life [4]: 31.2 min
Cc1cc(-c2nnc(-c3ccc(OCC(C)C)c([N+](=O)[O-])c3)[nH]2)cc(Cl)n1 | > 10000 | – | 10.9 | –
Cc1cc(-c2nnc(-c3ccc(OCC(=O)O)c(C#N)c3)[nH]2)ccn1 | 110 | – | – | –
Cc1cc(-c2n[nH]c(-c3ccc(OCCO)c(C#N)c3)n2)ccn1 | 40 | 10.9 | – | –
COCCOc1ccc(-c2nc(-c3ccnc(C)c3)n[nH]2)cc1C#N | 64 | 36.5 | – | –
CC(C)COc1ccc(NC(=O)C(=O)O)cc1Cl | 7300 | – | – | –
CC(C)COc1ccc(NC(=O)Nc2ccncc2)cc1[N+](=O)[O-] | 15 | -3.2 | – | –
CC(C)COc1ccc(-c2n[nH]c(-c3ccncc3)n2)cc1[N+](=O)[O-] | 3.7 | 33.7 | 80.9 | Activity (Cytochrome P450 1A2): Active; Activity (Cytochrome P450 2C9): Active; Activity (Cytochrome P450 2C19): Active; Activity (Cytochrome P450 2D6): Active; Cmax [5]: 13.8 ng/mL
Cc1cc(-c2nc(-c3ccc(OCC(C)C)c(C#N)c3)n[nH]2)ccn1 | 17 | 46 | 16.8 | Cmax [5]: 4.5 ng/mL; Cmax [3]: 16.7 ng/mL; half-life [4]: 22.2 min
Cc1cc(-c2n[nH]c(-c3ccc(O)c(C#N)c3)n2)ccn1 | 43 | -8.2 | – | –
Cc1cc(-c2nnc(-c3ccc(OCC(C)C)c(C(=O)O)c3)[nH]2)ccn1 | > 10000 | – | – | –
CC(C)COc1ccc(-c2nc(-c3cccnc3)n[nH]2)cc1[N+](=O)[O-] | 5900 | – | 18.2 | –
CC(C)COc1ccc(-c2nc(-c3ccnc(Cl)c3)n[nH]2)cc1[N+](=O)[O-] | – | – | 7.1 | Activity (Rattus norvegicus [6]): 40.6%
Cc1cc(-c2n[nH]c(-c3ccc(OCC4COC(C)(C)O4)c(C#N)c3)n2)ccn1 (stereo not given) | 60 | 27.9 | – | –

Source: ChEMBL document CHEMBL1139290, “Design, synthesis, and pharmacological and pharmacokinetic evaluation of 3-phenyl-5-pyridyl-1,2,4-triazole derivatives as xanthine oxidoreductase inhibitors” (Bioorg Med Chem Lett, 2009)
